Measurements from ChEMBL document CHEMBL4196158, “New Class of Selective Estrogen Receptor Degraders (SERDs): Expanding the Toolbox of PROTAC Degrons” (ACS Med Chem Lett, 2018).
The source made the active and inactive calls. The rule behind the calls is not given here.

Columns and labels:
[1] = molecular target: T1, Estrogen receptor (Homo sapiens) (UniProt P03372); assay: Antagonist activity at ERalpha in human […] assessed as inhibition of estradiol-induced GREB1 gene expression level at 3 uM after 24 hrs by qRT-PCR method; assay type: cell-based
T1 sequence (whole entry): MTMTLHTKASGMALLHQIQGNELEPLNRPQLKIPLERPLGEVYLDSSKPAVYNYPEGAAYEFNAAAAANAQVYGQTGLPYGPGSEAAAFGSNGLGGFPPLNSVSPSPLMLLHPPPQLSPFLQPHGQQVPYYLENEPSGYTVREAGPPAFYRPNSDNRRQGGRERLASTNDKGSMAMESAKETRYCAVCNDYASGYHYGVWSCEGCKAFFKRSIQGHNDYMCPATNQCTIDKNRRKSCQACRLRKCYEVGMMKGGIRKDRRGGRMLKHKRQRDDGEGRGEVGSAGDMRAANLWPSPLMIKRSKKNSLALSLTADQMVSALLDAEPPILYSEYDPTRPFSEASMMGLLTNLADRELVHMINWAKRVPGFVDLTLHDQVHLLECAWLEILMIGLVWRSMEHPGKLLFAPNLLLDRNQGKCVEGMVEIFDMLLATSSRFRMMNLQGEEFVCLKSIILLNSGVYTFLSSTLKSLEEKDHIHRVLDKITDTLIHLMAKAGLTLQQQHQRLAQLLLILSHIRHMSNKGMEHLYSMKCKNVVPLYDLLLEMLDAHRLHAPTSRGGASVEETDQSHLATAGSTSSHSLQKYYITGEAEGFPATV
In short: (§1)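 MCF-7 cells exposed 24 h to 3 µM compound with or without 1 nM estradiol (E2); transcript levels of PgR, pS2 and GREB1 quantified by qRT-PCR.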

[2] = molecular target: T1, Estrogen receptor (Homo sapiens); assay: Antagonist activity at ERalpha in human […] assessed as inhibition of estradiol-induced pS2 gene expression level at 3 uM after 24 hrs by qRT-PCR method; assay type: cell-based; in short: as §1
[3] = molecular target: T1, Estrogen receptor (Homo sapiens); assay: Antagonist activity at ERalpha in human […] assessed as inhibition of estradiol-induced PgR gene expression level at 3 uM after 24 hrs by qRT-PCR method; assay type: cell-based; in short: as §1
[4] = molecular target: T1, Estrogen receptor (Homo sapiens); assay: Displacement of [3H]estradiol from human full length ERalpha after 18 to 24 hrs by scintillation counting method
MCF7 [5] = assay: Proteolysis targeting chimera activity in human MCF7 cells assessed as induction of E3 ubiquitin ligase-mediated ERalpha level after 24 hrs by in-cell Western assay relative to control; assay type: cell-based; design: concentration or dose not given beside the values
In short: (§2)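 MCF-7 cells in stripped medium were dosed across a concentration range (log ~10^-11 to 10^-5 M) for 24 h, and ERα was quantified by in-cell Western. Average ± SEM of 4 measurements, n = 3 unless noted. IC50 derived from the dose-response curve. Efficacy is the ERα level at the highest dose, as % of vehicle control.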

[6] = Proteolysis targeting chimera activity in human MCF7 cells assessed as induction of E3 ubiquitin ligase-mediated ERalpha degradation by proteasome after 24 hrs by in-cell Western assay; assay type: cell-based; settings: MCF7, 24 h; in short: as §2
MCF7 [7] = assay: Antiproliferative activity against human MCF7 cells assessed as cell proliferation after 6 days by MTT assay relative to control; assay type: functional; design: concentration or dose not given beside the values
In short: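 MCF-7 cells kept in complete medium, dosed across a concentration range (log scale ~10^-11 to 10^-5 M) for 6 days; cell density read by MTT. Average ± SEM of 4 measurements, n = 3 unless noted. IC50 taken from dose-response. Efficacy given as relative proliferation rate at highest dose versus vehicle, with the fulvestrant level set to zero.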

MCF7 [8] = assay: Antiproliferative activity against human MCF7 cells after 6 days by MTT assay; settings: MCF7, 144 h
MCF7 [9] = assay: Proteolysis targeting chimera activity in human MCF7 cells assessed as induction of E3 ubiquitin ligase-mediated ERalpha level after 24 hrs by in presence of proteasome inhibitor MG132 by in-cell Western assay; assay type: cell-based

SMILES | inhibition [1] | inhibition [2] | inhibition [3] | RBA [4] [%] | Activity (MCF7 [5]) [%] | IC50 [6] [nM] | Activity (MCF7 [7]) [%] | IC50 (MCF7 [8]) [nM] | Activity (MCF7 [9])
CC(C)(C)OC(=O)N[C@@H](Cc1c[nH]c2ccccc12)C(=O)NCCCCOc1ccc(C(=C2C3CC4CC(C3)CC2C4)c2ccc(O)cc2)cc1 | Active | Active | Active | 20 | 45 | 0.5 | 16 | 16 | 
O=C(NCCCCOc1ccc(C(=C2C3CC4CC(C3)CC2C4)c2ccc(O)cc2)cc1)C1CCCCCC1 |  |  |  | 30 | 76 |  | 15 | 5 | 
O=C(NCCCCOc1ccc(C(=C2C3CC4CC(C3)CC2C4)c2ccc(O)cc2)cc1)[C@@H]1C[C@@H]2C=C[C@H]1C2 |  |  |  | 37 | 53 | 0.5 | 42 | 9 | 
O=C(NCCOc1ccc(C(=C2C3CC4CC(C3)CC2C4)c2ccc(O)cc2)cc1)C12CC3CC(CC(C3)C1)C2 |  |  |  | 21 | 76 |  | 16 | 17 | 
CC12CC3CC(C)(C1)CC(C(=O)NCCCCOc1ccc(C(=C4C5CC6CC(C5)CC4C6)c4ccc(O)cc4)cc1)(C3)C2 |  |  |  | 6 | 42 | 10 | 57 | 5 | 
O=C(NCCCCOc1ccc(C(=C2C3CC4CC(C3)CC2C4)c2ccc(O)cc2)cc1)C12CC3CC(CC1C3)C2 |  |  |  | 17 | 71 | 2 | 42 | 12 | 
O=C(NCCCCOc1ccc(C(=C2C3CC4CC(C3)CC2C4)c2ccc(O)cc2)cc1)[C@H]1CC[C@H](C(F)(F)F)CC1 | Active | Active | Active | 10 | 31 | 2 | 13 | 0.5 | 
CC(C)C[C@H](NC(=O)OC(C)(C)C)C(=O)NCCCCOc1ccc(C(=C2C3CC4CC(C3)CC2C4)c2ccc(O)cc2)cc1 |  |  |  | 14 | 56 | 636 | 20 | 36 | 
O=C(NCCCOc1ccc(C(=C2C3CC4CC(C3)CC2C4)c2ccc(O)cc2)cc1)C12CC3CC(CC(C3)C1)C2 | Active | Active | Active | 26 | 42 | 3 | 13 | 9 | 
O=C(NCCCCOc1ccc(C(=C2C3CC4CC(C3)CC2C4)c2ccc(O)cc2)cc1)C1CCC(F)(F)CC1 |  |  |  | 30 | 67 |  | 20 | 4 | 
C[C@]12CC[C@@H]3c4ccc(O)cc4C[C@@H](CCCCCCCCC[S+]([O-])CCCC(F)(F)C(F)(F)F)[C@H]3[C@@H]1CC[C@@H]2O (stereo partly specified) [FULVESTRANT] |  |  |  | 61 | 9 | < 0.1 | 0 | < 0.1 | 
O=C(NCCCCOc1ccc(C(=C2C3CC4CC(C3)CC2C4)c2ccc(O)cc2)cc1)C1CCCCC1 |  |  |  | 28 | 35 | 0.4 | 13 | 0.6 | inactive
CC(C)(C)OC(=O)N[C@@H](Cc1ccccc1)C(=O)NCCCCOc1ccc(C(=C2C3CC4CC(C3)CC2C4)c2ccc(O)cc2)cc1 |  |  |  | 14 | 71 | 307 | 25 | 7 | 
O=C(NCCCCOc1ccc(C(=C2C3CC4CC(C3)CC2C4)c2ccc(O)cc2)cc1)C1CCC1 |  |  |  | 70 | 69 |  | 15 | 3 | 
O=C(NCCCCOc1ccc(C(=C2C3CC4CC(C3)CC2C4)c2ccc(O)cc2)cc1)C12CC3CC(CC(C3)C1)C2 |  |  |  | 11 | 51 | 6 | 13 | 13 | 
